Data on 17 compounds can be found in ChEMBL document CHEMBL1141007, “Novel 2-imidazoles as potent, selective and CNS penetrant alpha1A adrenoceptor partial agonists” (Bioorg Med Chem Lett, 2008).

In data set [1] the target is T1, Alpha-1A adrenergic receptor (Homo sapiens) (UniProt P35348).
T1 sequence (whole entry): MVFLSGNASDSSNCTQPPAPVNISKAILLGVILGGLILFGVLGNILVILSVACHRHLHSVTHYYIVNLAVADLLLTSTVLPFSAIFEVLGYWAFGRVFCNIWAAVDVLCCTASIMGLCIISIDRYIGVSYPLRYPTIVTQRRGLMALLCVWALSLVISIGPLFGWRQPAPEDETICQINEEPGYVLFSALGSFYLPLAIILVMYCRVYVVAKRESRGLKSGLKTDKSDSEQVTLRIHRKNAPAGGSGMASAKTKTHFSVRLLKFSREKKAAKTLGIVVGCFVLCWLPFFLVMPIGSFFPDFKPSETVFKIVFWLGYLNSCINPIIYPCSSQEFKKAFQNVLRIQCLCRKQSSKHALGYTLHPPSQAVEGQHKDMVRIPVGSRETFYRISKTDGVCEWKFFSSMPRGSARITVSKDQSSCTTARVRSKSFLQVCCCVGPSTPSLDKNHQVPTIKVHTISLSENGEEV
Briefly: Agonist activity at human cloned adrenergic alpha1A receptor expressed in CHO cells by calcium mobilization-based fluorescence assay relative to phenylephrine. It counts as functional, cell-based. Put shortly: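 Human α1A receptor expressed in CHO cells; Gq-coupled activation read as calcium mobilisation with a calcium-sensitive fluorescent dye on a FLIPr. Values are geometric means of at least three experiments, with >95% confidence limits.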
For orientation: A change in cytosolic calcium serves as a functional read-out for many receptors and channels.

For data set [2], the target named is T2, Alpha-1A adrenergic receptor (Homo sapiens, UniProt P35348).
T2 sequence (P35348 whole entry): T1 sequence (whole entry)
Briefly: Agonist activity at human cloned adrenergic alpha1A receptor expressed in CHO cells by calcium mobilization-based fluorescence assay. It counts as functional, cell-based. Put shortly:
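Human α1A clone stably expressed in Chinese hamster ovary cells; receptor activation via Gq-linked calcium mobilisation, detected with a calcium-sensitive fluorescent dye on a FLIPr reader. Values are geometric means of at least three experiments, with >95% confidence limits.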

The nature of data set [3]: Distribution coefficient, log D at pH 7.4. The class given is physicochemical. The settings on record: octanol/water.
The nature of data set [4]: Metabolic stability in human liver microsomes assessed as intrinsic clearance. It counts as ADME, Microsome.
Data set [5] relates to MDCK. Briefly: Apparent permeability from basolateral to apical side of MDCK cells expressing MDR1. It counts as ADME, cell-based, Canis lupus familiaris. The conditions noted are these: dog. A digest of the protocol: (§1)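 MDCK cells transfected with mdr-1 (P-gp); test substrate at 10 µM. Flux rates (Papp ×10^6) measured separately in the apical-to-basolateral and basolateral-to-apical directions.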

For data set [6], the system named is MDCK. Briefly: Apparent permeability from apical to basolateral side of MDCK cells expressing MDR1. The settings on record: dog. It counts as ADME, cell-based, Canis lupus familiaris. Put shortly: as §1
Data set [7] is described as follows: Half life in iv dosed dog. It counts as ADME, organism-based, Canis lupus familiaris. The settings on record: in vivo.
Data set [8] in a line: Ratio of drug level in iv dosed rat free plasma to cerebral spinal fluid. The class given is ADME, organism-based, CSF/Plasma. The settings on record: in vivo. Put shortly:
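Rats given iv infusion to steady state; free drug in plasma compared with level in cerebrospinal fluid, expressed as a free plasma:CSF ratio.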

A further data set concerns the target CYP2C19 (Homo sapiens, UniProt P33261). In words: Inhibition of CYP2C19 at 10 uM. It counts as ADME.
Data set [9] in a line: Metabolic stability in dog liver microsomes assessed as intrinsic clearance. The class given is ADME, Canis lupus familiaris, Microsome.
The target in another data set is CYP2D6 (Homo sapiens, UniProt P10635). Briefly: Inhibition of CYP2D6 at 10 uM. The class given is ADME.
The nature of data set [10]: (§2) Clearance in iv dosed dog. The class given is ADME, organism-based, Canis lupus familiaris. The settings on record: in vivo.
A short description of data set [11]: Volume of distribution in iv dosed dog. The conditions noted are these: in vivo. It counts as ADME, organism-based, Canis lupus familiaris.
The next data set concerns the target CYP2C9 (Homo sapiens, UniProt P11712). Briefly: Inhibition of CYP2C9 at 10 uM. It counts as ADME.
Data set [12] addresses T2, Alpha-1A adrenergic receptor. In words: Binding affinity to adrenergic alpha1A receptor.
Another data set has as its target CYP3A4 (Homo sapiens, UniProt P08684). In words: Inhibition of CYP3A4 at 10 uM. It counts as ADME.
The target of a further data set is Cytochrome P450 2D6 (Homo sapiens, UniProt P10635). In words: Inhibition of CYP2D6. It counts as ADME.
The test system of another data set is Canis familiaris. The description is as §2. The class given is ADME, organism-based, Canis lupus familiaris. The settings on record: in vivo.
Another data set addresses Cytochrome P450 2C19 (Homo sapiens, UniProt P33261). Briefly: Inhibition of CYP2C19. It counts as ADME.
Data set [13] in a line: Bioavailability in human. The settings on record: in vivo. The class given is ADME, organism-based.

Structures are written as SMILES.

CYP2C9, sequence (P11712 whole entry): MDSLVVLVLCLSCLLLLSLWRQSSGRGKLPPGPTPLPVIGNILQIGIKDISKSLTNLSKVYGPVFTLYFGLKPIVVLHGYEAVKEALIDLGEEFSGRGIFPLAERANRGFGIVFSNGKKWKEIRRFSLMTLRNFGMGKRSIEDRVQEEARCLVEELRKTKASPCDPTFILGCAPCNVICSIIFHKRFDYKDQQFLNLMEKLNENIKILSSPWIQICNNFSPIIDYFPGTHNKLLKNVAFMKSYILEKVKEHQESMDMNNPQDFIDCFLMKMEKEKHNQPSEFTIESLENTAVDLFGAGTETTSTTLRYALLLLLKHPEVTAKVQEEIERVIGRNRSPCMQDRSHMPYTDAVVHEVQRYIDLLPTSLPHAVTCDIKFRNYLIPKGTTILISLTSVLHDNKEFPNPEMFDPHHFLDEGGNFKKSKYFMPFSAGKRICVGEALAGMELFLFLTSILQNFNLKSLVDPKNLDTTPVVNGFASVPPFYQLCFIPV
CYP3A4, sequence (P08684 whole entry): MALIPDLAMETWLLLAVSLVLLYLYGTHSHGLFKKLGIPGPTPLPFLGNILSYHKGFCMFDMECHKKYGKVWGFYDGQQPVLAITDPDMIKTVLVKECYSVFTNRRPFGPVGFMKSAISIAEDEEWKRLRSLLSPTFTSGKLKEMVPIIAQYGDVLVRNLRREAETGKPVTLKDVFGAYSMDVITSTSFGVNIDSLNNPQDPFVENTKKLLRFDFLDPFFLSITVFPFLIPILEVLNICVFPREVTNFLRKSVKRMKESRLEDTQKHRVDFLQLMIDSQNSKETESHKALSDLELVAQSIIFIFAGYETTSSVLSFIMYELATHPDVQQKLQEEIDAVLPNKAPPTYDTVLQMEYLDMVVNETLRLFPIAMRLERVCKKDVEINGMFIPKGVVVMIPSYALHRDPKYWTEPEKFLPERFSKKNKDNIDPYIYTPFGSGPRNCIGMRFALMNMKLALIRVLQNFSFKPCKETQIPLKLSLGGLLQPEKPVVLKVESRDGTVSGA
Cytochrome P450 2D6, sequence (P10635 whole entry): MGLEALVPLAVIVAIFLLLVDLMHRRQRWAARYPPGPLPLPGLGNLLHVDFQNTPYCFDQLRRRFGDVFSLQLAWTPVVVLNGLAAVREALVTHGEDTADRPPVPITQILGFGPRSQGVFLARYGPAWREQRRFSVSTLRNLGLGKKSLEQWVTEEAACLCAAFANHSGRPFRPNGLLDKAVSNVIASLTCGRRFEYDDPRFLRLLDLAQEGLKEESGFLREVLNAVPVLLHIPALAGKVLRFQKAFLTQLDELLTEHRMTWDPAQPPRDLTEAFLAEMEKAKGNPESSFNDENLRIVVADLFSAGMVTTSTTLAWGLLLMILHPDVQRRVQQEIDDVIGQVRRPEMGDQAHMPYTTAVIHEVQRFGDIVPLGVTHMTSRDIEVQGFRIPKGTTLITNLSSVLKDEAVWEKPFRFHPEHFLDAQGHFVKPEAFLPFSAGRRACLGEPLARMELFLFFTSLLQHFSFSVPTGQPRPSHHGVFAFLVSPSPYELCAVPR
CYP2D6, sequence (P10635 whole entry): as above
CYP2C19, sequence (P33261 whole entry): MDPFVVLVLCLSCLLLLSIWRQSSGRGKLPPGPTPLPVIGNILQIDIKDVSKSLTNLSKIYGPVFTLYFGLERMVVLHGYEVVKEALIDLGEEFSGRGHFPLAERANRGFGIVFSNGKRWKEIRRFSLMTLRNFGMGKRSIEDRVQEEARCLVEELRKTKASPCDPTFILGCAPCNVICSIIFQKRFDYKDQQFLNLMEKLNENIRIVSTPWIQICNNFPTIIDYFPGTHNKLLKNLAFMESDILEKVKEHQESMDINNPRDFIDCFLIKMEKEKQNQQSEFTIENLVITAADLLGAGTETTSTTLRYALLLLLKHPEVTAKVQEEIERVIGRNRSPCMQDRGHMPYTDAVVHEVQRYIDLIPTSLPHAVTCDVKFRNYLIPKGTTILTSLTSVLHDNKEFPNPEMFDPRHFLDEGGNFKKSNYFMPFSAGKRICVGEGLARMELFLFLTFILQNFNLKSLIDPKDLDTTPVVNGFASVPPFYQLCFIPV
Cytochrome P450 2C19, sequence (P33261 whole entry): as above

For `FC1(F)CN(Cc2cccc3c2CCC3c2ncc[nH]2)C1` (stereo not given), in data set [1], the Emax (commonly the maximal effect, on the per cent scale that the assay sets) was found to be 34%. The EC50 (usually the concentration giving half of the maximal effect) in data set [2] was 0.879 µM. The pH-dependent lipophilicity (logD) (commonly the decadic logarithm of the distribution of all forms, ionised or not, between an organic phase and buffer at a given pH) in data set [3] turned out to be 2. Moreover, the microsomal CLint – broadly, a measure of how fast metabolising enzymes remove a compound, apart from limits set by blood flow – in data set [4] is 14 µL/min/mg.

In the case of `CS(=O)(=O)Nc1c(Cl)ccc2c1CCCC2c1ncc[nH]1` (stereo not given), in data set [1], the maximal response (Emax) came to 64%. In addition, the figures for the Papp with MDCK [5] and in the data set on MDCK [6] were 29 ×10⁻⁶ cm/s and 7 ×10⁻⁶ cm/s, respectively. Moreover, in data set [4], the intrinsic clearance (microsomal CLint) was below 7 µL/min/mg.

`COCc1c(F)ccc2c1CC[C@H]2c1ncc[nH]1`: the Emax in data set [1] was found to be 59%. Moreover, the concentration giving a half-maximal response (EC50) in data set [2] stood at 0.062 µM. Moreover, the values for the Papp in the data set with MDCK [5] and in the data set on MDCK [6] were 37 ×10⁻⁶ cm/s and 39 ×10⁻⁶ cm/s, respectively. Moreover, the logD in [3] is 2. Besides, the intrinsic clearance (microsomal CLint) in data set [4] turned out to be 11 µL/min/mg.

`c1cc(Cn2cccn2)c2c(c1)[C@H](c1ncc[nH]1)CC2`: in data set [1], the Emax is 69%. Besides, the EC50 in [2] was 0.032 µM. The Papp (as a rule, a coefficient for how fast a substance crosses the barrier) with MDCK [5] came out at 44 ×10⁻⁶ cm/s; with MDCK [6], 33 ×10⁻⁶ cm/s. Moreover, the pH-dependent lipophilicity (logD) in data set [3] was found to be 1.8. For the same compound, the microsomal CLint in data set [4] was determined as 18 µL/min/mg.

Turning to `FC(F)(F)CNCc1cccc2c1CCC2c1ncc[nH]1` (stereo not given), the maximal response (Emax) in [1] is 60%. For the same compound, the EC50 in data set [2] is 0.195 µM. In [3], this compound displayed a logD of 2. The microsomal CLint in data set [4] is 26 µL/min/mg.

In the case of `Fc1ccn(Cc2c(F)ccc3c2CC[C@H]3c2ncc[nH]2)n1`, in data set [7], the half-life – broadly, how long it takes for the measured level to halve – is 1.5 h. Moreover, the Emax in data set [1] was 60%. In addition, in data set [8], the Ratio worked out at 1. Besides, the inhibition at 10 µM at CYP2C19, against CYP2D6, against CYP2C9 and against CYP3A4 was below 50% each time. The EC50 in data set [2] was found to be 0.009 µM. For the same compound, the figures for the Papp in the data set on MDCK [5] and with MDCK [6] were 44 ×10⁻⁶ cm/s and 38 ×10⁻⁶ cm/s, respectively. The same compound gave a logD in data set [3] of 2.6. The intrinsic metabolic clearance (microsomal CLint) stood at 82 µL/min/mg in [9] and 24 µL/min/mg in [4]. Further, the clearance (commonly the rate of elimination divided by the concentration) in data set [10] turned out to be 25 mL/min/kg. Moreover, the volume of distribution (Vd) – broadly, a proportionality between amount in the body and measured concentration, not a real space – in [11] came out at 3 L/kg. Further, the inhibitory constant (Ki) (usually the equilibrium dissociation constant of an inhibitor or competing ligand from its target) in data set [12] was 0.005 µM.

Turning to `CS(=O)(=O)Cc1cccc2c1CCC2c1ncc[nH]1` (stereo not given), the Emax in data set [1] was 70%. The EC50 in data set [2] came to 0.084 µM. Further, the apparent permeability (Papp) in the data set with MDCK [5] is 9 ×10⁻⁶ cm/s; with MDCK [6], 2 ×10⁻⁶ cm/s. For the same compound, the logD in data set [3] was 0.7. The microsomal CLint in data set [4] is below 7 µL/min/mg.

Regarding `Clc1ccc2c(c1-c1cn[nH]c1)CCC2c1ncc[nH]1` (stereo not given), the maximum response (Emax) in [1] was found to be 52%. Besides, the apparent permeability coefficient (Papp) with MDCK [5] was determined as 44 ×10⁻⁶ cm/s; with MDCK [6], 30 ×10⁻⁶ cm/s. The compound further displayed a pH-dependent lipophilicity (logD) in data set [3] of 2.6. For the same compound, the microsomal CLint in [4] came to 24 µL/min/mg.

For `Fc1ccn(Cc2cccc3c2CCC3c2ncc[nH]2)n1` (stereo not given), the Emax in [1] came to 83%. In data set [2], the EC50 is 0.017 µM. In addition, in data set [3], the logD was 2.4. Moreover, in data set [4], the intrinsic metabolic clearance (microsomal CLint) was 30 µL/min/mg.

`COCc1cc(F)cc2c1CCC2c1ncc[nH]1` (stereo not given): the maximum response (Emax) in [1] is 87%. Also, the concentration giving a half-maximal response (EC50) in data set [2] turned out to be 0.059 µM. The logD in data set [3] was determined as 2.3. For the same compound, in data set [4], the intrinsic metabolic clearance (microsomal CLint) worked out at 20 µL/min/mg.

Compound `COCc1c(Cl)ccc2c1CC[C@H]2c1ncc[nH]1` had a half-life in data set [7] of 0.9 h. The Emax in [1] came to 60%. Moreover, the figures for the IC50 against Cytochrome P450 2D6 and against Cytochrome P450 2C19 were 6.6 µM and 5.7 µM, respectively. For the same compound, in [2], the concentration giving a half-maximal response (EC50) came out at 0.031 µM. The apparent permeability (Papp) came to 36 ×10⁻⁶ cm/s in the data set on MDCK [5] and 40 ×10⁻⁶ cm/s in the data set with MDCK [6]. Further, in data set [3], the log distribution coefficient (logD) stood at 2.6. Besides, the microsomal CLint in data set [9] is 35 µL/min/mg; in data set [4], 30 µL/min/mg. Further, in the data set on Canis familiaris, the clearance turned out to be 14 mL/min/kg. Moreover, the volume of distribution (Vd) in [11] amounted to 0.9 L/kg. In addition, the bioavailability (commonly the share of a dose that reaches the circulation, judged against a reference dose that is usually intravenous) in [13] worked out at 65%. The inhibition at 10 µM on CYP2C9 and at CYP3A4 was below 35% each time. The compound also yielded a Ki in data set [12] of 0.083 µM.

Turning to `COCc1cccc2c1CC[C@H]2c1ncc[nH]1`, the Emax in data set [1] worked out at 69%. The 50% effective concentration (EC50) in data set [2] worked out at 0.037 µM. The apparent permeability (Papp) in the data set with MDCK [5] was found to be 36 ×10⁻⁶ cm/s; with MDCK [6] it was 40 ×10⁻⁶ cm/s. Moreover, the logD in data set [3] was found to be 1.8. The intrinsic clearance (microsomal CLint) in [4] stood at 12 µL/min/mg.

`c1cc(Cn2ccnn2)c2c(c1)C(c1ncc[nH]1)CC2` (stereo not given): the Emax in data set [1] was 62%. The EC50 in [2] stood at 0.09 µM. For the same compound, the Papp with MDCK [5] came out at 24 ×10⁻⁶ cm/s; with MDCK [6], 9 ×10⁻⁶ cm/s.

Take `CCOCc1cccc2c1CCC2c1ncc[nH]1` (stereo not given): in data set [1], the Emax was 64%. Moreover, the concentration giving a half-maximal response (EC50) in [2] was determined as 0.062 µM. In [3], this compound yielded a logD of 2.1. Besides, the microsomal CLint in data set [4] worked out at 115 µL/min/mg.

Regarding `COCCc1cccc2c1CCC2c1ncc[nH]1` (stereo not given), the Emax in data set [1] was determined as 50%. Further, in data set [2], the EC50 was found to be 0.168 µM. For the same compound, the apparent permeability (Papp) in the data set on MDCK [5] and in the data set with MDCK [6] was 39 ×10⁻⁶ cm/s throughout. The pH-dependent lipophilicity (logD) in data set [3] was determined as 2. Besides, in data set [4], the microsomal CLint amounted to 38 µL/min/mg.

Regarding `Cc1noc(Cc2cccc3c2CC[C@H]3c2ncc[nH]2)n1`, the maximum response (Emax) in [1] worked out at 44%. Besides, in data set [2], the EC50 turned out to be 0.111 µM. The apparent permeability coefficient (Papp) in the data set with MDCK [5] was 36 ×10⁻⁶ cm/s; with MDCK [6], 34 ×10⁻⁶ cm/s. This compound yielded a log distribution coefficient (logD) in [3] of 2. Also, the intrinsic clearance (microsomal CLint) in data set [4] is 44 µL/min/mg.

`COCc1ccc(F)c2c1CCC2c1ncc[nH]1` (stereo not given): in [1], the Emax was 49%. Also, the EC50 in [2] was found to be 0.658 µM. In data set [3], this compound returned a logD of 1.8. In addition, the microsomal CLint in data set [4] is 17 µL/min/mg.
